Reference: PMC2748767 (Journal of medicinal chemistry, 2009)

How the values were obtained:
[1] = target: carboxypeptidase Y (Saccharomyces cerevisiae, UniProt P00729); experiment: Carboxypeptidase Y-mediated cleavage monitored by 31P-NMR; format: in vitro ADME; conditions: for conversion by carboxypeptidase Y (in words): d6-acetone and trizma buffer pH 7.6, 31P-NMR; for half-life: yeast, carboxypeptidase Y (isolated enzyme), pH 7.6
Summary of the method: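 Test compound was dissolved in d6-acetone plus trizma buffer (pH 7.6). A 31P-NMR blank spectrum was recorded for each sample before carboxypeptidase Y was added, and conversion was then followed by 31P-NMR.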

[2] = test system: thymidine kinase-deficient (TK-) HSV-1 KOS strain resistant to ACV (ACVr); experiment: Anti-TK-deficient HSV-1; format: cell-based; conditions: versus HSV-1 and HSV-2
[3] = test system: HIV-1 X4LAI.04; experiment: Anti-HIV-1 assay in MT-4 cell cultures; format: cell-based; conditions: HIV-1 X4LAI.04 in MT-4 cells, 3 days, 50% suppression of p24 production
[4] = test system: CEM cells; experiment: Cytostatic activity in CEM cells; format: cell-based; conditions: Homo sapiens, CCRF-CEM, read-out: Cytostatic activity IC50 CEM
[5] = Hydrolysis of ProTides in crude CEM cell extracts; format: in vitro ADME, human; conditions: 10 μM, 37 °C; for conversion in CEM cell extracts: within one hour of incubation
Summary of the method: (§1)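 Exponentially growing CEM cells were washed twice in PBS, resuspended in PBS and sonicated. The extract was cleared by centrifugation (10 min, 15,000 rpm) and frozen at -20 °C. Test compound (10 μM) was incubated in crude extract at 37 °C for 30, 60 and 120 min. Aliquots were quenched in cold methanol and centrifuged, and supernatants went to reverse-phase C18 HPLC. Results are given as percent disappearance of intact parent.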

[6] = Hydrolysis of ProTides in tonsil extracts; format: in vitro ADME, human; conditions: data not shown
Summary of the method: as §1, with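 “Tonsil tissues” for “Exponentially growing CEM cells”, “homogenised mechanically.” for “sonicated.”, “HPLC to separate parent from hydrolysis products.” for “HPLC. Results are given as percent disappearance of intact parent.”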

[7] = Stability in human serum monitored by 31P-NMR; format: in vitro ADME; conditions: after 12 h, 37 °C, DMSO/D2O
[8] = Stability in pH 1.0 buffer monitored by 31P-NMR; format: physicochemical

carboxypeptidase Y, sequence (P00729 112-532): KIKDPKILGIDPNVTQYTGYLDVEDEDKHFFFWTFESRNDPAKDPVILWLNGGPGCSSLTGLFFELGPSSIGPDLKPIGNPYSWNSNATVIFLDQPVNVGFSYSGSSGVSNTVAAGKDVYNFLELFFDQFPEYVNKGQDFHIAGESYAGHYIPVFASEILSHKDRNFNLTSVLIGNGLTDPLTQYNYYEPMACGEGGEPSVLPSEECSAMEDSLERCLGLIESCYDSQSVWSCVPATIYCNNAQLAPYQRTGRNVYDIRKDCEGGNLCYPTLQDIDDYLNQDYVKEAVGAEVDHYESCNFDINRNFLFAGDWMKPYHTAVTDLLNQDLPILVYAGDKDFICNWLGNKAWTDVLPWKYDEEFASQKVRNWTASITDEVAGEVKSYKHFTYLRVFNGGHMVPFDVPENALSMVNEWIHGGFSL

Structure (SMILES): COC(=O)[C@H](NP(=O)(OCCOCn1cnc2c(=O)[nH]c(N)nc21)Oc1cccc2ccccc12)C(C)C (some centres unmarked) [Compound 19]
- conversion by carboxypeptidase Y (in words) [1]: not processed

Structure (SMILES): Nc1nc2c(ncn2COCCO)c(=O)[nH]1 [ACV (1), acyclovir]
- loss of activity against thymidine kinase-deficient HSV-1 [2]: > 100 fold
- Antiviral Activity EC50 HIV-1 MT4 [3]: inactive

Structure (SMILES): CCCOC(=O)[C@H](C)NP(=O)(OCCOCn1cnc2c(=O)[nH]c(N)nc21)Oc1cccc2ccccc12 (some centres unmarked) [Compound 3]
- IC50 [4]: 22 µM

Structure (SMILES): C[C@H](NP(=O)(OCCOCn1cnc2c(=O)[nH]c(N)nc21)Oc1ccccc1)C(=O)OCc1ccccc1 (some centres unmarked) [Compound 9]
- half-life [1]: 0.283 h
- conversion in CEM cell extracts [5]: > 95%
- hydrolysis in tonsil extracts (in words) [6]: efficiently hydrolyse
- compound still present in human serum [7]: 56%
- half-life [8]: 11 h

Structure (SMILES): COC(=O)[C@H](C)NP(=O)(OCCOCn1cnc2c(=O)[nH]c(N)nc21)Oc1cccc2ccccc12 (some centres unmarked) [Compound 4]
- IC50 [4]: 57 µM
- conversion in CEM cell extracts [5]: 65%
- hydrolysis in tonsil extracts (in words) [6]: efficiently hydrolyse

Structure (SMILES): COC(=O)[C@H](C)NP(=O)(OCCOCn1cnc2c(=O)[nH]c(N)nc21)Oc1ccccc1 (some centres unmarked) [Compound 8]
- IC50 [4]: 67 ± 7.8 µM

Structure (SMILES): C[C@H](NP(=O)(OCCOCn1cnc2c(=O)[nH]c(N)nc21)Oc1cccc2ccccc12)C(=O)OCc1ccccc1 (stereo partly drawn) [Compound 2, acyclovir-[1-naphthyl(benzoxy-L-alaninyl)] phosphate]
- IC50 [4]: 17 µM

Structure (SMILES): C[C@H](NP(=O)(OCCOCn1cnc2c(=O)[nH]c(N)nc21)Oc1cccc2ccccc12)C(=O)OC(C)(C)C (some centres unmarked) [Compound 6]
- conversion by carboxypeptidase Y (in words) [1]: no conversion at all
- stability in CEM cell extracts (in words) ([5]; after a 120 min-incubation period): entirely stable

Structure (SMILES): CC(C)OC(=O)[C@H](C)NP(=O)(OCCOCn1cnc2c(=O)[nH]c(N)nc21)Oc1ccccc1 (some centres unmarked) [Compound 10]
- times slower conversion by carboxypeptidase Y than 9 ([1]; ratio of half-lives versus compound 9): ca. 150 times
- half-life [1]: 46 h

Structure (SMILES): COC(=O)[C@@H](NP(=O)(OCCOCn1cnc2c(=O)[nH]c(N)nc21)Oc1cccc2ccccc12)C(C)C (some centres unmarked) [Compound 17]
- half-life [1]: 72 h

Structure (SMILES): Nc1nc2c(ncn2COCCOP(=O)(NC(Cc2ccccc2)C(=O)OCc2ccccc2)Oc2ccccc2)c(=O)[nH]1 (centres unmarked) [Compound 15]
- IC50 [4]: 42 µM
